In general, EC50 refers to the concentration giving half of the maximal effect. Broadly, the IC50 is the concentration needed to halve the response being measured.

For one series, the system named is SK-MEL-24. Kind of series: Toxicity in human SK-MEL-24 cells assessed as induction of cell necrosis and/or apoptosis incubated for 3 hrs by annexin V-PE and 7-AAD staining based by flow cytometry. As to conditions: sk-mel-24, 3 h. The essentials: (§1)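 After 3 h incubation, cells resuspended in complete medium and stained with annexin V-PE/7-AAD reagent for 20 min at room temperature in the dark. Flow cytometry sorted cells into viable, early apoptotic and late apoptotic/necrotic populations.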
For orientation: A flow cytometer gives signals particle by particle.

In the next series the test system is MCF7. Kind of series: Toxicity in human MCF7 cells assessed as induction of cell necrosis and/or apoptosis incubated for 3 hrs by annexin V-PE and 7-AAD staining based by flow cytometry. To be noted: mcf7, 3 h. The essentials:
as §1

Another series has as its system HT-29. Put plainly: Toxicity in human HT-29 cells assessed as induction of cell necrosis and/or apoptosis incubated for 3 hrs by annexin V-PE and 7-AAD staining based by flow cytometry. To be noted: ht-29, 3 h. The essentials: as §1
In a further series the test system is K562. Put plainly: Toxicity in human K562 cells assessed as induction of cell necrosis and/or apoptosis incubated for 3 hrs by annexin V-PE and 7-AAD staining based by flow cytometry. As to conditions: k562, 3 h. The essentials: as §1
The test system of the next series is HEL. Kind of series: Toxicity in human HEL cells assessed as induction of cell necrosis and/or apoptosis incubated for 3 hrs by annexin V-PE and 7-AAD staining based by flow cytometry. The essentials:
as §1

For series [1], the target named is T1, Integrin alpha-V/beta-3 (Homo sapiens, UniProt P05106+P06756). Kind of series: Agonist activity at alphaVbeta3 in human SK-MEL-24 cells assessed as increase in cell adhesion to fibronectin at 10 to 10000 nM pre-incubated for 30 mins before fibronectin and further incubated for 1 hr by nitrophenyl-N-acetyl-beta-D-glucosaminide substrate based chromogenic assay. As to conditions: filed as agonist, dose 10-10000 nM, time 90.0 min. The essentials: (§2)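 SK-MEL-24 cells pre-incubated 30 min at room temperature with compound (1×10^-10–1×10^-4 M) or methanol, then plated at 50,000/well on fibronectin (10 µg/mL) coated wells for 1 h at room temperature. Adherent cells quantified by 4-nitrophenyl-N-acetyl-glucosaminide hydrolysis, absorbance 405 nm. Quadruplicate, at least three repeats; IC50/EC50 derived.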

Series [2] addresses T1, Integrin alpha-V/beta-3. Put plainly: Antagonist activity at alphaVbeta3 in human SK-MEL-24 cells assessed as reduction in cell adhesion to fibronectin at 10 to 10000 nM pre-incubated for 30 mins before fibronectin and further incubated for 1 hr by nitrophenyl-N-acetyl-beta-D-glucosaminide substrate based chromogenic assay. To be noted: filed as antagonist, dose 10-10000 nM, time 90.0 min. The essentials: as §2

For series [3], the target named is T2, Integrin alpha-V/beta-5 (Homo sapiens, UniProt P06756+P18084). Kind of series: Agonist activity at alphaVbeta5 in human MCF7 cells assessed as increase in cell adhesion to fibrinogen pre-incubated for 30 mins before fibrinogen and further incubated for 1 hr by nitrophenyl-N-acetyl-beta-D-glucosaminide substrate based chromogenic assay. The essentials:
(§3)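 Compound or methanol vehicle pre-incubated with cells for 30 min at room temperature. Cells then plated on wells coated overnight at 4 °C with fibronectin 10 µg/mL (SK-MEL-24, K562, HT-29) or fibrinogen 10 µg/mL (MCF7, HEL). Seeding was 50,000 cells/well, or 100000 for HEL. Adhesion ran 1 h at room temperature. Wells washed with 1% BSA/PBS. Adherent cells read by hexosaminidase substrate, absorbance 405 nm. Quadruplicate, at least three repeats.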

Series [4] concerns the target T2, Integrin alpha-V/beta-5. Put plainly: Antagonist activity at alphaVbeta5 in human MCF7 cells assessed as reduction in cell adhesion to fibrinogen pre-incubated for 30 mins before fibrinogen and further incubated for 1 hr by nitrophenyl-N-acetyl-beta-D-glucosaminide substrate based chromogenic assay. The essentials:
(§4)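 Compound or methanol vehicle pre-incubated with cells for 30 min at room temperature. Cells then plated on wells coated overnight at 4 °C with fibronectin 10 µg/mL (SK-MEL-24, K562, HT-29) or fibrinogen 10 µg/mL (MCF7, HEL). Seeding was 50,000 cells/well, or 100000 for HEL. Adhesion ran 1 h at room temperature. Wells washed with 1% BSA/PBS. Quadruplicate, at least three repeats.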

Series [5] deals with T3, Integrin alpha-V/beta-6 (Homo sapiens, UniProt P06756+P18564). Kind of series: Agonist activity at alphaVbeta6 in human HT-29 cells assessed as increase in cell adhesion to fibronectin pre-incubated for 30 mins before fibronectin and further incubated for 1 hr by nitrophenyl-N-acetyl-beta-D-glucosaminide substrate based chromogenic assay. The essentials:
as §3

Series [6] concerns the target T3, Integrin alpha-V/beta-6. Put plainly: Antagonist activity at alphaVbeta6 in human HT-29 cells assessed as reduction in cell adhesion to fibronectin pre-incubated for 30 mins before fibronectin and further incubated for 1 hr by nitrophenyl-N-acetyl-beta-D-glucosaminide substrate based chromogenic assay. The essentials:
as §4

Series [7] deals with T4, Integrin alpha-5/beta-1 (Homo sapiens, UniProt P05556+P08648). Kind of series: Agonist activity at alpha5beta1 in human K562 cells assessed as increase in cell adhesion to fibronectin pre-incubated for 30 mins before fibronectin and further incubated for 1 hr by nitrophenyl-N-acetyl-beta-D-glucosaminide substrate based chromogenic assay. The essentials: as §3
Series [8] addresses T4, Integrin alpha-5/beta-1. Kind of series: Antagonist activity at alpha5beta1 in human K562 cells assessed as reduction in cell adhesion to fibronectin pre-incubated for 30 mins before fibronectin and further incubated for 1 hr by nitrophenyl-N-acetyl-beta-D-glucosaminide substrate based chromogenic assay. The essentials: as §3
Series [9] deals with T5, Integrin alpha-4/beta-1 (Homo sapiens, UniProt P05556+P13612). Put plainly: Agonist activity at alpha4beta1 in human Jurkat E6.1 cells assessed as increase in cell adhesion to VCAM1 pre-incubated for 30 mins before VCAM1 and further incubated for 30 mins by […]. It counts as cell-based. The essentials:
(§5)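 Jurkat E6.1 cells labelled with CellTracker green CMFDA (12.5 µM, 30 min, 37 °C), washed, then pre-incubated 30 min at 37 °C with compound or methanol. Plated at 500,000/well on VCAM-1 (α4β1) or ICAM-1 (αLβ2) coated wells (5 µg/mL) for 30 min at 37 °C. Cells lysed in 0.5% Triton X-100; fluorescence read Ex485/Em535. Quadruplicate, at least three repeats.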

The target of series [10] is T6, Integrin alpha-IIb/beta-3 (Homo sapiens, UniProt P05106+P08514). Kind of series: Agonist activity at alpha2bbeta3 in human HEL cells assessed as increase in cell adhesion to fibrinogen pre-incubated for 30 mins before fibrinogen and further incubated for 1 hr by nitrophenyl-N-acetyl-beta-D-glucosaminide substrate based chromogenic assay. The essentials: as §4
The target of series [11] is T6, Integrin alpha-IIb/beta-3. Kind of series: Antagonist activity at alpha2bbeta3 in human HEL cells assessed as reduction in cell adhesion to fibrinogen pre-incubated for 30 mins before fibrinogen and further incubated for 1 hr by nitrophenyl-N-acetyl-beta-D-glucosaminide substrate based chromogenic assay. The essentials:
as §4

Series [12] deals with T5, Integrin alpha-4/beta-1. Kind of series: Antagonist activity at alpha4beta1 in human Jurkat E6.1 cells assessed as reduction in cell adhesion to VCAM1 pre-incubated for 30 mins before VCAM1 and further incubated for 30 mins by […]. In kind it is cell-based.
Series [13] concerns the target T7, Integrin alpha-L/beta-2 (LFA-1) (Homo sapiens, UniProt P05107+P20701). Kind of series: Agonist activity at alphaLbeta2 in human Jurkat E6.1 cells assessed as increase in cell adhesion to ICAM1 pre-incubated for 30 mins before ICAM1 and further incubated for 30 mins by […]. In kind it is cell-based. The essentials:
as §5

Series [14] has as its target T7, Integrin alpha-L/beta-2 (LFA-1). Put plainly: Antagonist activity at alphaLbeta2 in human Jurkat E6.1 cells assessed as reduction in cell adhesion to ICAM1 pre-incubated for 30 mins before ICAM1 and further incubated for 30 mins by […]. In kind it is cell-based. The essentials: as §5

The source made the active and inactive calls. The rule behind the calls is not given here.

T7 sequence (P20701 whole entry): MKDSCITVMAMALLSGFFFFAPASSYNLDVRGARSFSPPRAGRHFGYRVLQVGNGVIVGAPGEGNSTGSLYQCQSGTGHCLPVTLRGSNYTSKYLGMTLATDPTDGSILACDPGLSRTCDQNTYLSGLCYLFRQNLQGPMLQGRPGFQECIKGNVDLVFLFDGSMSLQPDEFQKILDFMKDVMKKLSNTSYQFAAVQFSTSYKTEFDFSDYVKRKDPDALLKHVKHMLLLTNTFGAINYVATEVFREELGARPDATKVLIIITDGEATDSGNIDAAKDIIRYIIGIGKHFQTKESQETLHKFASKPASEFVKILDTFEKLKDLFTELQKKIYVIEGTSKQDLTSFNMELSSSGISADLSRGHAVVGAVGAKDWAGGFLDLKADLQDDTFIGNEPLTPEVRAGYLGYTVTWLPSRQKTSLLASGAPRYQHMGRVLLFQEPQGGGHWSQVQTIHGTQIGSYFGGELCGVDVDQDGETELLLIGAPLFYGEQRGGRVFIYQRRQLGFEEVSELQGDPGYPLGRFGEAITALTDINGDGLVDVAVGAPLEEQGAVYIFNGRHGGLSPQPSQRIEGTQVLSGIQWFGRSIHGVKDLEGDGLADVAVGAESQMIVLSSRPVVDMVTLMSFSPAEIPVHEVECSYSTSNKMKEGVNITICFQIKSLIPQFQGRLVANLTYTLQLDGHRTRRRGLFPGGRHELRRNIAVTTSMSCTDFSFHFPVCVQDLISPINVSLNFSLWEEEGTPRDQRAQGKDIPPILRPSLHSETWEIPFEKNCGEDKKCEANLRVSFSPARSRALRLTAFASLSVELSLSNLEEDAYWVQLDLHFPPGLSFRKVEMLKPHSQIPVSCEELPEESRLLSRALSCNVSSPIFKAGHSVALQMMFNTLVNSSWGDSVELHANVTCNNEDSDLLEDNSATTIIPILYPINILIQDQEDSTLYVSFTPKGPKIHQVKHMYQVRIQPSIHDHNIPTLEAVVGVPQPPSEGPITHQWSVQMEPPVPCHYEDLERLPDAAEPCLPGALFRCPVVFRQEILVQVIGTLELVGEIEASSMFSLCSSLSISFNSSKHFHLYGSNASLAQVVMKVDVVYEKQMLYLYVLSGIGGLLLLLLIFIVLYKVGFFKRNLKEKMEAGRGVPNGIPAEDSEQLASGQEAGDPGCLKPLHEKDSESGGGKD
T7 sequence (P05107 whole entry): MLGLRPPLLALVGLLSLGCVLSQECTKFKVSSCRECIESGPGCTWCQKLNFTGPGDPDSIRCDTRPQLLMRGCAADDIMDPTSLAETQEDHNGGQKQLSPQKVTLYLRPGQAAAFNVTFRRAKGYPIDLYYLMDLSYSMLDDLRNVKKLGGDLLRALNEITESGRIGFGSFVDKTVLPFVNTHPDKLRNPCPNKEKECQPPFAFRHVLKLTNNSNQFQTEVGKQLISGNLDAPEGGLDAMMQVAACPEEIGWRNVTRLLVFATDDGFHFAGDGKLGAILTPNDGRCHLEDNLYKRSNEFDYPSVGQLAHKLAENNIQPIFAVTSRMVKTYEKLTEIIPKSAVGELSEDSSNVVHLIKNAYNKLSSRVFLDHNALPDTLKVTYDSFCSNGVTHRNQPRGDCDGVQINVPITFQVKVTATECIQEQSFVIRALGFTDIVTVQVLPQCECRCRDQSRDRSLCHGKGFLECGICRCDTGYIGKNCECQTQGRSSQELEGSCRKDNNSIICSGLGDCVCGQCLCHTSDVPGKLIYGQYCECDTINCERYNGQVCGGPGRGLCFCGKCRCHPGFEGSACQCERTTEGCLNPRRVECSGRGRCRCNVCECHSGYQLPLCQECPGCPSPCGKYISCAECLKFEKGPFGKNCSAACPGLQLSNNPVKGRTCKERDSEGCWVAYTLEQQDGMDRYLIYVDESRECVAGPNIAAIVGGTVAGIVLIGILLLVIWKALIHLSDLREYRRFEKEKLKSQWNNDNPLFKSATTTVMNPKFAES
T5 sequence (P05556 whole entry): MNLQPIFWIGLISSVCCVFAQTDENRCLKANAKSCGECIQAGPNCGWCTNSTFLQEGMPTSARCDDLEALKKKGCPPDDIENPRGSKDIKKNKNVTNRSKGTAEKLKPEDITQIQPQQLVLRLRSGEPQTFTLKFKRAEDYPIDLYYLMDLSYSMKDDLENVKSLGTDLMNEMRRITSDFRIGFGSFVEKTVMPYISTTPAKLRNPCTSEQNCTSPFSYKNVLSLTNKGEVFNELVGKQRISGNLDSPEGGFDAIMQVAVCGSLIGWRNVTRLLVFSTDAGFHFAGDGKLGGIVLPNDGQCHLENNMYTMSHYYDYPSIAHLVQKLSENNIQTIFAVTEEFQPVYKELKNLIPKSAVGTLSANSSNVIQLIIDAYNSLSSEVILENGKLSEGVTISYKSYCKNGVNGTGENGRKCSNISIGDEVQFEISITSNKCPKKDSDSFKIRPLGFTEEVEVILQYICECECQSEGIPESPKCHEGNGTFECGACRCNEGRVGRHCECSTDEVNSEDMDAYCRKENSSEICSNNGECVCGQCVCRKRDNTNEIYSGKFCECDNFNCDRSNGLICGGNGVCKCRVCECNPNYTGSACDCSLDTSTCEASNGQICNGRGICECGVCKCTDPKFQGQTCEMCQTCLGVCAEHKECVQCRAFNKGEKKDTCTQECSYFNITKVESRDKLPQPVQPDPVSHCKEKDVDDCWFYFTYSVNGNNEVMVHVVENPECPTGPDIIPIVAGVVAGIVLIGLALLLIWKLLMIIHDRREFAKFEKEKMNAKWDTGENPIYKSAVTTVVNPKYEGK
T5 sequence (P13612 whole entry): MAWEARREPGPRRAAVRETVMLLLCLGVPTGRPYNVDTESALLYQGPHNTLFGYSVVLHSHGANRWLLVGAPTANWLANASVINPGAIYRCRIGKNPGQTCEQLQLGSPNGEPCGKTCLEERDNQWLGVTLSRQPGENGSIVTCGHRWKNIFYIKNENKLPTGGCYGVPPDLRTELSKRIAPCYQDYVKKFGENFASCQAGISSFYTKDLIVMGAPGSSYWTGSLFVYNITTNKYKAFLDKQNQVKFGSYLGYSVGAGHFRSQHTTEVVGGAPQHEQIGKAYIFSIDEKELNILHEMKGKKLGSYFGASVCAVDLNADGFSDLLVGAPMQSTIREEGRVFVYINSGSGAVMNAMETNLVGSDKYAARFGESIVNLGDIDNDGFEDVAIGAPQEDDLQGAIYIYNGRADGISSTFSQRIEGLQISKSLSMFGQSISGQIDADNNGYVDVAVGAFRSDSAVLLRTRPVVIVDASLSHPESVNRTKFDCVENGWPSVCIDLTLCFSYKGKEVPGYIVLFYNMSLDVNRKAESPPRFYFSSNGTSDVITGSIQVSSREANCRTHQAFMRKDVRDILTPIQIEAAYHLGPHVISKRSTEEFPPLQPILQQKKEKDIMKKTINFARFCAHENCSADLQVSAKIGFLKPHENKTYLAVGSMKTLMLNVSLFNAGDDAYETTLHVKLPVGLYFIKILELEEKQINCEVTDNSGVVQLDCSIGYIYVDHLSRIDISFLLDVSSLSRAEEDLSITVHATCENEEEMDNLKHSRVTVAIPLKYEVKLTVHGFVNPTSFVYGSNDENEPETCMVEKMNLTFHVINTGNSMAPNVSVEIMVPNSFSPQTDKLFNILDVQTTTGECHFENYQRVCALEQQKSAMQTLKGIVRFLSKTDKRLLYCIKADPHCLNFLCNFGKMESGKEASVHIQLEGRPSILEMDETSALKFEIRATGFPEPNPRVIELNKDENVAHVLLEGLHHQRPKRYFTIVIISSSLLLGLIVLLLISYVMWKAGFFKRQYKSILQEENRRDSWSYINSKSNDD

On to `Cc1ccccc1NC(=O)N1C(=O)C[C@H]1C(=O)NCCC(=O)O`, for which the Activity result in the series on SK-MEL-24, in the series on MCF7, in the series on HT-29, in the series on K562 and with HEL was “Non-Toxic” each time. Further, the result at Integrin alpha-V/beta-3 [1] and on Integrin alpha-V/beta-3 [2] was Active. The EC50 (at Integrin alpha-V/beta-5 [3]; on Integrin alpha-V/beta-6 [5]; at Integrin alpha-5/beta-1 [7]; at Integrin alpha-4/beta-1 [9]; in [10]; in series [13]) was above 5 µM throughout. Moreover, the IC50 (at Integrin alpha-V/beta-5 [4]; on Integrin alpha-V/beta-6 [6]; at Integrin alpha-5/beta-1 [8]; in series [11]; on Integrin alpha-4/beta-1 [12]; in series [14]) was above 5 µM each time.

The record behind these values is ChEMBL document CHEMBL4680084, “New β-Lactam Derivatives Modulate Cell Adhesion and Signaling Mediated by RGD-Binding and Leukocyte Integrins” (J Med Chem, 2016).
